Activity calls are given as the source filed them. How the calls were made is not given here.

System in the first experiment: not listed separately
Put plainly: MDA-MB-231 breast cancer cell cytotoxicity, dose response, CellTiter-Glo luminescence, dry powder (AID 588705). As to conditions: MDA-MB-231 viability, CellTiter-Glo luminescence, 72 h. Summed up:
(§1)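 Material: MDA231 (MDA-MB-231) human breast cancer cell line | Amount: 1000 cells/well | Medium: Serum-free DMEM/MEGM screening medium | Incubation: 72 h compound exposure after 24 h attachment | Signal: CellTiter-Glo luminescence for cell viability | Benchmarks: DMSO-only negative control wells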
(In general: Cellular ATP, detected with luciferase, serves as a proxy for viable cell number.)
As to `O=C(N/N=C/c1ccc[nH]1)c1cc2ccccc2o1`, the result was inactive.

Another experiment deals with MDA-MB-231 viability, CellTiter-Glo luminescence, 72 h. The description is as above.
Details: not given
Summed up:
as §1
What is called AC50 is the midpoint of the concentration-response curve, whichever way the signal moves. On to `O=C(COc1ccc(Cl)cc1Cl)N/N=C/c1cnc[nH]1`, for which the AC50 is 31.6 µM. Consider `O=C(COc1cc(Cl)ccc1Cl)N/N=C/c1ccc[nH]1`, for which the AC50 was 7.24 µM. On to `O=C(COc1c(Cl)cc(Cl)cc1Cl)N/N=C/c1ccc[nH]1`, for which the AC50 was 2.81 µM. As for `Cc1cc(Cl)ccc1OCC(=O)N/N=C/c1ccc[nH]1`, the AC50 is 16.7 µM. In the case of `CC(C)(C)c1ccc2c(c1)OC(C(=O)N/N=C/c1ccc[nH]1)CO2` (configuration not stated), the AC50 was 14.7 µM. Same read-out and setting: then `O=C(COc1ccc(Cl)cc1Cl)N/N=C/c1ccc[nH]1`, with 47.6 µM.

(Values after PubChem BioAssay AID588705 (Broad Institute, 2011).)
